Results reported in paper PMC8237303 (Heliyon, 2021).

Experiments:
[1] = molecular target: Adenosine A1 receptor (Human) (Homo sapiens, UniProt P30542); experiment: [3H]8-Cyclopentyl-1,3-dipropylxanthine; assay type: binding; settings: 0.1 mM l-menthol; Human recombinant
[2] = molecular target: Neurotensin NT1 receptor (Human) (Homo sapiens, UniProt P30989); experiment: [125I]-Neurotensin binding assay; settings: 0.1 mM l-menthol; Human recombinant
[3] = molecular target: Dopamine D3 receptor (Human) (Homo sapiens, UniProt P35462); experiment: R-; assay type: binding; settings: 0.1 mM l-menthol; Human recombinant
[4] = test system: Bombesin receptor (Non-selective); experiment: [125I]-Bombesin binding assay; settings: 0.1 mM l-menthol; Rat whole brain
[5] = test system: PAF receptor; experiment: 1-O-Hexadecyl-[3H]-Platelet Activating Factor; assay type: binding; settings: 0.1 mM l-menthol; Rabbit platelet
[6] = test system: mouse ambulation; experiment: Measurement of mouse ambulatory activity; assay type: in vivo; settings: mice
Outline: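 Ambulometer (SAM-10) recording; 30-min adaptation, then s.c. saline or 100, 200, 400 or 800 mg/kg test compound; n = 19–20 mice per group. Each mouse's activity normalized to its total adaptation-period activity, binned per 10 min (median, quartiles); total normalized activity over 60 min post-dose compared by Kruskal-Wallis then Wilcoxon versus vehicle, P < 0.05.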

[7] = molecular target: Serotonin 5HT1A receptor (Human) (Homo sapiens, UniProt P08908); experiment: [3H]-8-Hydreoxy-DPAT binding assay; settings: 0.1 mM l-menthol; Human recombinant
[8] = test system: Ca Channel (Type L, Dihydropyridine); experiment: [3H]-PN200-110 binding assay; settings: 0.1 mM l-menthol; Rat cerebral cortex
[9] = molecular target: Endothelin ETB receptor (Human) (Homo sapiens, UniProt P24530); experiment: [125I]-Endothelin-1; assay type: binding; settings: 0.1 mM l-menthol; Human recombinant
[10] = molecular target: Neurokinin NK3 receptor (Human) (Homo sapiens, UniProt P29371); experiment: [125I]-Neurokinin B; assay type: binding; settings: 0.1 mM l-menthol; Human recombinant
[11] = molecular target: T1, CRF1 receptor (Human) (Homo sapiens, UniProt P34998); experiment: [125I]-Corticotropin Releasing Factor; assay type: binding; settings: 0.1 mM l-menthol; Human recombinant
T1 sequence (P34998 24-415): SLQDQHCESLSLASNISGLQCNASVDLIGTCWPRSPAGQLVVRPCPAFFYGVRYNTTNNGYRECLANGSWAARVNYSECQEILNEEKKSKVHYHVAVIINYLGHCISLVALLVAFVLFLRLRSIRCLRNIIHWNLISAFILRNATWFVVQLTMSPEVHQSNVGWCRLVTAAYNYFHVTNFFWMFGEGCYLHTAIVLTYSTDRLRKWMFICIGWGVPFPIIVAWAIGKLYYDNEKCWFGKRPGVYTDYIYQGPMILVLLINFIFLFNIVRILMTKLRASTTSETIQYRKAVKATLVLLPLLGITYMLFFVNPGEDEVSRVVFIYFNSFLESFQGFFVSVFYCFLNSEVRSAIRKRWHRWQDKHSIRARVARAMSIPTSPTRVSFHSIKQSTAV

[12] = test system: Leukotriene B4 receptor; experiment: [3H]-Leukotriene B4 binding assay; settings: 0.1 mM l-menthol; Guinea pig lung
[13] = molecular target: CCK A receptor (Human) (Homo sapiens, UniProt P32238); experiment: [125I]-Cholecystokinin Octapeptide binding assay; settings: 0.1 mM l-menthol; Human recombinant
[14] = test system: K Channel SkCa; experiment: [125I]-Apamin binding assay; settings: 0.1 mM l-menthol; Rat whole brain
[15] = test system: Glutamate receptor (Kainate); experiment: [3H]-Kainic Acid binding assay; settings: 0.1 mM l-menthol; Rat whole brain
[16] = molecular target: Muscarinic M3 receptor (Human) (Homo sapiens, UniProt P20309); assay type: binding; settings: 0.1 mM l-menthol; Human recombinant
[17] = molecular target: Dopamine transporter (Human) (Homo sapiens, UniProt Q01959); experiment: [3H]-WIN35,428 binding assay
[18] = molecular target: β2-Adrenergic receptor (Human) (Homo sapiens, UniProt P07550); experiment: [3H]-; assay type: binding; settings: 0.1 mM l-menthol; Human recombinant
[19] = molecular target: Bradykinin B1 receptor (Human) (Homo sapiens, UniProt P46663); experiment: [3H]-Kallidin; assay type: binding; settings: 0.1 mM l-menthol; Human recombinant
[20] = test system: Monoamine transporter; experiment: [3H]-α-Dihydrotetrabenazine binding assay; settings: 0.1 mM l-menthol; Rabbit platelet
[21] = test system: GABA A receptor (Picrotoxin site); experiment: [3H]-EBOB binding assay; set-up: species or system Rat
[22] = test system: Ca channel (Type L, Benzothiazepine); experiment: [3H]-; assay type: binding; settings: 0.1 mM l-menthol; Rat cerebral cortex
[23] = molecular target: CCK B receptor (Human) (Homo sapiens, UniProt P32239); experiment: [125I]-Cholecystokinin Octapeptide binding assay; settings: 0.1 mM l-menthol; Human recombinant
[24] = molecular target: Serotonin 5HT2A receptor (Human) (Homo sapiens, UniProt P28223); experiment: [3H]-Ketanserin hydrochloride binding assay; settings: 0.1 mM l-menthol; Human recombinant
[25] = molecular target: Glutamate receptor (NMDAglycine site) (Rattus norvegicus, UniProt P35439); experiment: [3H]-MDL105,519 binding assay; settings: 0.1 mM l-menthol; Rat cerebral cortex
[26] = test system: Glycine receptor (Strychnine sensitive); assay type: binding; settings: 0.1 mM l-menthol; Rat spinal cord
[27] = molecular target: Serotonin 5HT3 receptor (Human) (Homo sapiens, UniProt P46098); experiment: [3H]-GR65630 binding assay; settings: 0.1 mM l-menthol; Human recombinant
[28] = molecular target: Leukotriene D4 receptor (Cavia porcellus, UniProt Q2NNR5); experiment: [3H]-Leukotriene D4 binding assay; settings: 0.1 mM l-menthol; Guinea pig lung
[29] = molecular target: Melatonin MT1 receptor (Human) (Homo sapiens, UniProt P48039); experiment: [125I]-Melatonin binding assay; settings: 0.1 mM l-menthol; Human recombinant
[30] = molecular target: Neurokinin NK2 receptor (Human) (Homo sapiens, UniProt P21452); experiment: [3H]-SR 48968 binding assay; settings: 0.1 mM l-menthol; Human recombinant
[31] = molecular target: Opiate μ receptor (Human) (Homo sapiens, UniProt P35372); experiment: [3H]-Diprenorphine binding assay; settings: 0.1 mM l-menthol; Human recombinant
[32] = molecular target: Opiate δ receptor (Human) (Homo sapiens, UniProt P41143); experiment: [3H]-Naltrindole binding assay; settings: 0.1 mM l-menthol; Human recombinant
[33] = molecular target: α2A-Adrenergic receptor (Human) (Homo sapiens, UniProt P08913); experiment: [3H]-Rauwolscine hydrochloride binding assay; settings: 0.1 mM l-menthol; Human recombinant
[34] = molecular target: Ca Channel (Type N) (Rattus norvegicus, UniProt Q02294); assay type: binding
[35] = test system: K channel KA; experiment: [125I]-Dendrotoxin binding assay; settings: 0.1 mM l-menthol; Rat cerebral cortex

Sequence of Dopamine transporter (Human) (Q01959 whole entry): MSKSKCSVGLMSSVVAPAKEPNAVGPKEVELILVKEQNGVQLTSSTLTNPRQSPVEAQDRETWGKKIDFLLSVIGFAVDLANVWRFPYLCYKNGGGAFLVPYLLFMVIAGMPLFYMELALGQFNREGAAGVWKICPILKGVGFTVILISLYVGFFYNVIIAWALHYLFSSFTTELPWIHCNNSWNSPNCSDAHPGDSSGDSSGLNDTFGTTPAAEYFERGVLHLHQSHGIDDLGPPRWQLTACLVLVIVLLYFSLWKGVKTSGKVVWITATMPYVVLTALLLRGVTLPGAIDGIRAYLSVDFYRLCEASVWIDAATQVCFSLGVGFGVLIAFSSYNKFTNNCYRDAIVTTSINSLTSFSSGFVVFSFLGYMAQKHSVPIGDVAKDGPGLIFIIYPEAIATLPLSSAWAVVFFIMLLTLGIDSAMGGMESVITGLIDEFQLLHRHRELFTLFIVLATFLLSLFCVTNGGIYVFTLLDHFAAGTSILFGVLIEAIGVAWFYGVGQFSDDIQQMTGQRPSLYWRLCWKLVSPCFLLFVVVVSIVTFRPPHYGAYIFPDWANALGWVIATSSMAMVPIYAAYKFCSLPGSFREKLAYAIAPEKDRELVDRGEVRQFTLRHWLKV
Sequence of Bradykinin B1 receptor (Human) (P46663 whole entry): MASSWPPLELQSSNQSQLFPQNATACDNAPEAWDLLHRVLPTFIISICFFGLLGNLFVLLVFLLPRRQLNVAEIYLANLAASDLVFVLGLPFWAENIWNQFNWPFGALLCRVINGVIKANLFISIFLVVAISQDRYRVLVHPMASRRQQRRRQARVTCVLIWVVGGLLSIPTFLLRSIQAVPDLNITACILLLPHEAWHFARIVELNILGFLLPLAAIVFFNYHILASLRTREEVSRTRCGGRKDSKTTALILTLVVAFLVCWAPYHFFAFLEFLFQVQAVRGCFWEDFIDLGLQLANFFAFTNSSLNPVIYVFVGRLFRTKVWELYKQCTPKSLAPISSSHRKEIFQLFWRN
Sequence of Ca Channel (Type N) (Q02294 whole entry): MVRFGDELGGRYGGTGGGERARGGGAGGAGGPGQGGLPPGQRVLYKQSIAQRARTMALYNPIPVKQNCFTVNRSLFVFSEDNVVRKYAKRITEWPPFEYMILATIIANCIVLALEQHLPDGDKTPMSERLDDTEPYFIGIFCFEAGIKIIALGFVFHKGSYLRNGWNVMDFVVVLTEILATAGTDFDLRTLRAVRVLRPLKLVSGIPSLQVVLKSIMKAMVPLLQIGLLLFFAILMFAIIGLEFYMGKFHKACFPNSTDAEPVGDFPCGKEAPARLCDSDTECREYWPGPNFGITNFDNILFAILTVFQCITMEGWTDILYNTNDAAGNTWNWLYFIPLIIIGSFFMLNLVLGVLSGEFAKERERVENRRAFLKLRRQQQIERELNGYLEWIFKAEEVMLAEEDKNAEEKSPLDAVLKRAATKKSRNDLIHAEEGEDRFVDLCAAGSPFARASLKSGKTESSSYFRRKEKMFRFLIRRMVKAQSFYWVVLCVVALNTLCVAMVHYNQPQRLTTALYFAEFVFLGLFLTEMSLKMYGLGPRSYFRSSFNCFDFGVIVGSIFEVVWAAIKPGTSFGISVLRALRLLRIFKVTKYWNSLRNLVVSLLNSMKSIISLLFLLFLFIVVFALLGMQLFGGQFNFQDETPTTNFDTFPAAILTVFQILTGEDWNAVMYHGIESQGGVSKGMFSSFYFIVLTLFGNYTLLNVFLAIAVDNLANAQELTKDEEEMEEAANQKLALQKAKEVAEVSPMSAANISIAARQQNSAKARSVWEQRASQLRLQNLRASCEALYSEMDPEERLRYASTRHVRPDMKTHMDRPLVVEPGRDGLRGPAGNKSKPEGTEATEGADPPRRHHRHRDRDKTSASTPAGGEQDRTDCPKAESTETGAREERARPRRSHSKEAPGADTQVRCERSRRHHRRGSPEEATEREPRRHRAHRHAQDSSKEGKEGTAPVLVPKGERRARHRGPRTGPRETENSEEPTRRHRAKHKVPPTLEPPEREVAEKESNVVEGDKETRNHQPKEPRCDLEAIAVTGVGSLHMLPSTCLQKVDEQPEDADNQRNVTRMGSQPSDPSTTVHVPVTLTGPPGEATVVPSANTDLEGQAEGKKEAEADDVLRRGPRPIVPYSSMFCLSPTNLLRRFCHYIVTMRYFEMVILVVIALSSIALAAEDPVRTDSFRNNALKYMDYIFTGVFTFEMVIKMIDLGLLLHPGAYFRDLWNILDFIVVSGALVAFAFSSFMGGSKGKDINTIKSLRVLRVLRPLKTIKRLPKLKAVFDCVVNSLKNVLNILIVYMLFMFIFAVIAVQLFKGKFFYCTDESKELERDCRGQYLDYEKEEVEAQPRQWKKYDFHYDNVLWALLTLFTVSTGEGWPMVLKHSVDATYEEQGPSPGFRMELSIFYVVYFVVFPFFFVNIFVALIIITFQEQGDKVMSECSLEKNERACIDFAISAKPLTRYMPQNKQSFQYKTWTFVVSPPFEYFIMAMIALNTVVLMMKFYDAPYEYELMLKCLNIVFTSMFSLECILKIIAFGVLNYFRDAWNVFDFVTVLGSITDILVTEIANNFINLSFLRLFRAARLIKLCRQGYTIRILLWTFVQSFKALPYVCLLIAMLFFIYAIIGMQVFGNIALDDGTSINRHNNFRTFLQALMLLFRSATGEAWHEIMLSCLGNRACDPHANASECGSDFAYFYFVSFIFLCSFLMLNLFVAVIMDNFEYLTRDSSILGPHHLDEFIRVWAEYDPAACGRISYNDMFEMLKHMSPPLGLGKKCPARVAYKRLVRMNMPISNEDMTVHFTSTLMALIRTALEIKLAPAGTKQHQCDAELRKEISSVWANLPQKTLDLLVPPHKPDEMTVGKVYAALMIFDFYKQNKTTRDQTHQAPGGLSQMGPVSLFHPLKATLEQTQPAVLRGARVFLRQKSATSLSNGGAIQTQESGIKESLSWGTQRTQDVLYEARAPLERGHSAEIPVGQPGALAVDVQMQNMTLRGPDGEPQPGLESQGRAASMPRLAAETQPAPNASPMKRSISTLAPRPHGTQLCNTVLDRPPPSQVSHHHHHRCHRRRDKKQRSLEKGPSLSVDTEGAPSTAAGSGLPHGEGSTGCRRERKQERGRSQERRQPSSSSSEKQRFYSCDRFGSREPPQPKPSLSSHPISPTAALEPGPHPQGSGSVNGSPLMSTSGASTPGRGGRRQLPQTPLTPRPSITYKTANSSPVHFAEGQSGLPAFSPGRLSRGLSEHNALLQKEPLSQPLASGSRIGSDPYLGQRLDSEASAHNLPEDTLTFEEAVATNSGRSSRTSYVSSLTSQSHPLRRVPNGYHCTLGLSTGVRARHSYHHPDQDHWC
Sequence of CCK A receptor (Human) (P32238 whole entry): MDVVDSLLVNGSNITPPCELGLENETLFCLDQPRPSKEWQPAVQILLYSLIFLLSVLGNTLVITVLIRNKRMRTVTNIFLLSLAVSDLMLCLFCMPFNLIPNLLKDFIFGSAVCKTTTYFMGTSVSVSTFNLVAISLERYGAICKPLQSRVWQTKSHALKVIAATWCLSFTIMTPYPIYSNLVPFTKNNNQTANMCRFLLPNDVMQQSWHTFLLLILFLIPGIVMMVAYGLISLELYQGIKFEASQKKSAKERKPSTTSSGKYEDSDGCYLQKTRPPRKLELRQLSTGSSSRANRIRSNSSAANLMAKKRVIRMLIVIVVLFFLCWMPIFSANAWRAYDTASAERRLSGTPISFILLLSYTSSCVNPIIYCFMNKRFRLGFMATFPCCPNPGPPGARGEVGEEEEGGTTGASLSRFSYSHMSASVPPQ
Sequence of Melatonin MT1 receptor (Human) (P48039 whole entry): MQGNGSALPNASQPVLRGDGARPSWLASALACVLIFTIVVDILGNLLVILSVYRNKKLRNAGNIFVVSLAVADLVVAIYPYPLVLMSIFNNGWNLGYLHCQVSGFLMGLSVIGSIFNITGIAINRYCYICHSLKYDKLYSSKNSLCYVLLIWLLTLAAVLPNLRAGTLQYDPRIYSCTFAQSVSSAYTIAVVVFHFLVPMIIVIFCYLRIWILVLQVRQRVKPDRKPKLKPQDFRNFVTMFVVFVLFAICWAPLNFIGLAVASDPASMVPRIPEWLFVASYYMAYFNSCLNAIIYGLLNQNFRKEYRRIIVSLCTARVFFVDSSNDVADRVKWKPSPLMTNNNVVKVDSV
Sequence of β2-Adrenergic receptor (Human) (P07550 whole entry): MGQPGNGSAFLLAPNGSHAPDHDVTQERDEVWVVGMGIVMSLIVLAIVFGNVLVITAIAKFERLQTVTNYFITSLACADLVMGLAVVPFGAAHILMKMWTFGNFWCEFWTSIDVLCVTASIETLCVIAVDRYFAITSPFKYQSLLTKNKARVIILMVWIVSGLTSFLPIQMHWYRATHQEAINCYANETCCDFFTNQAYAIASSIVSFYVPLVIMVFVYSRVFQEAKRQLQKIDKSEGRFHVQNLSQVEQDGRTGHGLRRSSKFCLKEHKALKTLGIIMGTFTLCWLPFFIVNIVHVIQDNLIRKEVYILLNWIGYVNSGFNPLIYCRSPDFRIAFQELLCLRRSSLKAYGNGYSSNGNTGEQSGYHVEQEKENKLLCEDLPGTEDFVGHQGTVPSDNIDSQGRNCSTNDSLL
Sequence of Serotonin 5HT2A receptor (Human) (P28223 whole entry): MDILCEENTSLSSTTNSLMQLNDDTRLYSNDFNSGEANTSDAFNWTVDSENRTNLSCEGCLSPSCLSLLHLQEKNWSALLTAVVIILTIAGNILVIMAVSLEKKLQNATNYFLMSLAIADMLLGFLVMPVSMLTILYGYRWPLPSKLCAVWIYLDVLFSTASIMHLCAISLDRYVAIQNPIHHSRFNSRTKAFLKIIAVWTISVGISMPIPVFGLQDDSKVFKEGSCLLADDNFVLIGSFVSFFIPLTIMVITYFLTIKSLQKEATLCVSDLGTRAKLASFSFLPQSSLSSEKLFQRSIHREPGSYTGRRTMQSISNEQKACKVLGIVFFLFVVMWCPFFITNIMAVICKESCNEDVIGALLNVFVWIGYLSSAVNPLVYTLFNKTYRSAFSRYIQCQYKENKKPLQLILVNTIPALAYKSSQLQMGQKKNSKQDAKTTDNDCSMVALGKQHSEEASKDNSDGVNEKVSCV

## CC(C)[C@@H]1CC[C@@H](C)C[C@H]1O [l-menthol]
[1]
  Inhibition by l-Menthol (%): 1.83%
[2]
  Inhibition by l-Menthol (%): 0%
[3]
  Inhibition by l-Menthol (%): 6.32%
[4]
  Inhibition by l-Menthol (%): 21.87%
[5]
  Inhibition by l-Menthol (%): 0%
[6]; 100-800 mg/kg s.c., Kruskal-Wallis test P < 0.0001
  Dose dependence of the ambulation-promoting effect: dose dependent
[6]; subcutaneous 100-800 mg/kg
  Time of maximum ambulatory activity after administration: 5 min
[7]
  Inhibition by l-Menthol (%): 0%
[8]
  Inhibition by l-Menthol (%): 1.17%
[9]
  Inhibition by l-Menthol (%): 3.39%
[10]
  Inhibition by l-Menthol (%): 4.65%
[11]
  Inhibition by l-Menthol (%): 0%
[12]
  Inhibition by l-Menthol (%): 11.63%
[13]
  Inhibition by l-Menthol (%): 0%
[14]
  Inhibition by l-Menthol (%): 2.36%
[15]
  Inhibition by l-Menthol (%): 0.14%
[16]
  Inhibition by l-Menthol (%): 0%
[17]
  Concentration dependence of inhibition of the [3H]-WIN35,428 binding: concentration-dependent
[17]; 0.1 mM l-menthol, Human recombinant
  Inhibition by l-Menthol (%): 20.67%
[17]; read-out: IC50 for inhibition of the [3H]-WIN35,428 binding, human recombinant dopamine transporter, 7 concentrations, duplicate
  IC50: 719 µM
[17]; read-out: Ki (mol/L), inhibition of the binding of [3H]-WIN35,428, Dopamine transporter (Human), Ki=IC50/(1+[L/Kd])
  Ki: 0.000615 mol/L
[18]
  Inhibition by l-Menthol (%): 0%
[19]
  Inhibition by l-Menthol (%): 6.03%
[20]
  Inhibition by l-Menthol (%): 7.73%
[21]
  Concentration dependence of inhibition of the [3H]-EBOB binding: concentration-dependent
[21]; 0.1 mM l-menthol, Rat cerebral cortex
  Inhibition by l-Menthol (%): 20.9%
[21]; read-out: IC50 for inhibition of the [3H]-EBOB binding, rat cerebral cortex preparation, 7 concentrations, duplicate
  IC50: 554 µM
[21]; read-out: Ki (mol/L), inhibition of the binding of [3H]-EBOB, GABAA (Picrotoxin site), Ki=IC50/(1+[L/Kd])
  Ki: 0.000288 mol/L
[22]
  Inhibition by l-Menthol (%): 0%
[23]
  Inhibition by l-Menthol (%): 3.31%
[24]
  Inhibition by l-Menthol (%): 8.32%
[25]
  Inhibition by l-Menthol (%): 2.56%
[26]
  Inhibition by l-Menthol (%): 0%
[27]
  Inhibition by l-Menthol (%): 2.21%
[28]
  Inhibition by l-Menthol (%): 0%
[29]
  Inhibition by l-Menthol (%): 5.74%
[30]
  Inhibition by l-Menthol (%): 6.12%
[31]
  Inhibition by l-Menthol (%): 0%
[32]
  Inhibition by l-Menthol (%): 0.3%
[33]
  Inhibition by l-Menthol (%): 11.34%
[34]
  Inhibition by l-Menthol (%): 0%
[35]
  Inhibition by l-Menthol (%): 5.11%
